Reference: ChEMBL document CHEMBL3792377, “Synthesis and characterization of a series of chiral alkoxymethyl morpholine analogs as dopamine receptor 4 (D4R) antagonists” (Bioorg Med Chem Lett, 2016)

Target: D(1A) dopamine receptor (Homo sapiens, UniProt P21728)
Experiment: Displacement of [3H]-SCH-23390 from human recombinant dopamine D1 receptor expressed in CHO cells at 10 uM relative to control
Format: cell-based
Conditions: not given
Summary of the method: (§1)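 Off-target dopamine receptor radioligand binding (D1, D2L, D2S, D3, D5), run as a contract assay. Test compound at a single concentration of 10 µM, reported as % inhibition of specific binding, measured in duplicate.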

Chain of D(1A) dopamine receptor (P21728 whole entry): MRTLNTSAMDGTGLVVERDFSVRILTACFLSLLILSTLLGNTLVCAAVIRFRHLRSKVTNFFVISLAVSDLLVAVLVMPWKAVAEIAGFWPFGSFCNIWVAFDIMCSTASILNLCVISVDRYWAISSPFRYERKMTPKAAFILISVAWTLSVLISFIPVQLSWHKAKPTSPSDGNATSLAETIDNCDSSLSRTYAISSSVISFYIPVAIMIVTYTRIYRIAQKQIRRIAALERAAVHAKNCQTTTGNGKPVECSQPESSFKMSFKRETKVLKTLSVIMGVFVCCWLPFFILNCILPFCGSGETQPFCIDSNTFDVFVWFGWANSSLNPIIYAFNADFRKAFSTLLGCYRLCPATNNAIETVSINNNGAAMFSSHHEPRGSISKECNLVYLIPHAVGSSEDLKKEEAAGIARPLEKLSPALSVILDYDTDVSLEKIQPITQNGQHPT

inhibition [%]	SMILES
< 50	Fc1ccc(OC[C@@H]2CN(Cc3ccc(Cl)cc3)CCO2)cc1
< 50	c1ccc(OC[C@@H]2CN(Cc3ccc4[nH]ccc4c3)CCO2)cc1
< 50	COc1ccc(CN2CCO[C@H](COc3ccc(F)cc3)C2)cc1

Second part, the molecule before the results:

SMILES	inhibition [%]
Fc1ccc2c(CN3CCO[C@H](COc4ccccc4)C3)c[nH]c2c1	< 50
COc1cc(CN2CCO[C@H](COc3ccccc3)C2)ccc1Cl	< 50
COc1ccc2c(CN3CCO[C@H](COc4ccccc4)C3)c[nH]c2c1	< 50

Target: T1, D(2) dopamine receptor (Homo sapiens, UniProt P14416)
Experiment: Displacement of [3H]-Spiperone from human recombinant dopamine D2S receptor expressed in CHO cells at 10 uM relative to control
Format: cell-based
Conditions: not given
Summary of the method: as §1

T1 sequence (P14416 whole entry): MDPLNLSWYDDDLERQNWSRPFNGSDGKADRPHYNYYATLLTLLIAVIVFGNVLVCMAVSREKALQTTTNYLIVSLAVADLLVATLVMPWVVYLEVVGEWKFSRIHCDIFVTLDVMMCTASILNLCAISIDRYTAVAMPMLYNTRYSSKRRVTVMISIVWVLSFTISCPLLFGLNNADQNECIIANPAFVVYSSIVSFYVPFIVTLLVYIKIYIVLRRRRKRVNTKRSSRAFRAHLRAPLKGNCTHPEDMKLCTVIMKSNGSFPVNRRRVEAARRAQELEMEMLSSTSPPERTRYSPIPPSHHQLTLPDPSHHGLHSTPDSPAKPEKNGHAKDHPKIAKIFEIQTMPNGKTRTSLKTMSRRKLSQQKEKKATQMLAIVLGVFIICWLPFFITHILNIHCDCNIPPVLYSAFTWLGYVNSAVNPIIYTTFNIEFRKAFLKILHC

inhibition [%]	SMILES
79	Fc1ccc(OC[C@@H]2CN(Cc3ccc(Cl)cc3)CCO2)cc1
64	c1ccc(OC[C@@H]2CN(Cc3ccc4[nH]ccc4c3)CCO2)cc1
< 50	Cc1ccc(CN2CCO[C@H](COc3ccccc3)C2)cc1C
82	COc1ccc(CN2CCO[C@H](COc3ccc(F)cc3)C2)cc1
< 50	COc1cc(CN2CCO[C@H](COc3cccc(F)c3)C2)ccc1Cl
< 50	c1ccc(OC[C@@H]2CN(Cc3n[nH]c4ccccc34)CCO2)cc1

More lines, now with the values behind:

SMILES	inhibition [%]
Fc1ccc2c(CN3CCO[C@H](COc4cccc(F)n4)C3)c[nH]c2c1	< 50
COc1ccc(CN2CCO[C@H](COc3ccccc3)C2)cc1Cl	< 50
COc1ccc(CN2CCO[C@H](COc3cccc(F)c3)C2)cc1Cl	< 50
Fc1ccc2c(CN3CCO[C@H](COc4ccccc4)C3)c[nH]c2c1	76
c1ccc(OC[C@@H]2CN(Cc3ncn4ccccc34)CCO2)cc1	< 50
COc1cc(CN2CCO[C@H](COc3ccccc3)C2)ccc1Cl	60
COc1ccc2c(CN3CCO[C@H](COc4ccccc4)C3)c[nH]c2c1	82

Target: T2, D(4) dopamine receptor (Homo sapiens, UniProt P21917)
T2 sequence (P21917 whole entry): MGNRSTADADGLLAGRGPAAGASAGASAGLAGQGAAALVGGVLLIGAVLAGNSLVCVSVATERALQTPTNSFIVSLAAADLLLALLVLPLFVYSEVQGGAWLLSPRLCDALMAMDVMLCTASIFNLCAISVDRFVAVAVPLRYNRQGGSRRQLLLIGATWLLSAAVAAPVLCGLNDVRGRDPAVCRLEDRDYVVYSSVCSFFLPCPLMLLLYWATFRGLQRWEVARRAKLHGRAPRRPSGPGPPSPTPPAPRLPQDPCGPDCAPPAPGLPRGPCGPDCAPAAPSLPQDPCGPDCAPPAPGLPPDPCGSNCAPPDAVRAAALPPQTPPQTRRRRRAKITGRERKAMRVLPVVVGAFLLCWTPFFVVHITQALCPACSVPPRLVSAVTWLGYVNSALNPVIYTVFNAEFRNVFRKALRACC
Experiment: Displacement of [3H]-Spiperone from human recombinant dopamine D4 receptor expressed in CHOK1 cells
Format: cell-based, CHO-K1
Conditions: not given
Summary of the method: (§2)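 Radioligand binding at human D4 receptor using [3H]-spiperone, run as a contract assay in duplicate. IC50 and Ki were derived from concentration–response data. Single-point values are % inhibition of specific binding at 10 µM test compound.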

IC50 [nM]	Ki [nM]	SMILES
38	10.4	Fc1ccc(OC[C@@H]2CN(Cc3ccc(Cl)cc3)CCO2)cc1
58	15.9	c1ccc(OC[C@@H]2CN(Cc3ccc4[nH]ccc4c3)CCO2)cc1
100	28	COc1cc(CN2CCO[C@H](COc3cccc(C#N)c3)C2)ccc1Cl
150	42	COc1ccc(OC[C@@H]2CN(Cc3ccc(Cl)cc3)CCO2)cc1
45	12.3	Cc1ccc(CN2CCO[C@H](COc3ccccc3)C2)cc1C
150	43	COc1ccc(CN2CCO[C@H](COc3ccccc3)C2)cc1OC
47	13.1	COc1ccc(CN2CCO[C@H](COc3ccc(F)cc3)C2)cc1
37	10.1	COc1cc(CN2CCO[C@H](COc3cccc(F)c3)C2)ccc1Cl
1110	310	c1ccc(OC[C@@H]2CN(Cc3ccc4ccccc4n3)CCO2)cc1
42	11.6	COc1cc(CN2CCO[C@H](COc3ccccc3)C2)ccc1F
65	18.1	c1ccc(OC[C@@H]2CN(Cc3n[nH]c4ccccc34)CCO2)cc1
62	170	Fc1ccc(CN2CCO[C@H](COc3ccccc3)C2)cc1Cl
97	27	Clc1ccc(CN2CCO[C@H](COc3ccccc3)C2)cc1Cl
160	44	COc1ccc(CN2CCO[C@H](COc3ccccc3)C2)cc1
58	16.2	Fc1cc(CN2CCO[C@H](COc3ccccc3)C2)ccc1C(F)(F)F
180	51	FC(F)(F)Oc1ccc(CN2CCO[C@H](COc3ccccc3)C2)cc1
260	72	FC1(F)Oc2ccc(CN3CCO[C@H](COc4ccccc4)C3)cc2O1
210	59	COc1ccc(CN2CCO[C@H](COc3cccnc3)C2)cc1

Continued, molecule first:

SMILES	IC50 [nM]	Ki [nM]
c1ccc(OC[C@@H]2CN(Cc3cn4ccccc4n3)CCO2)cc1	590	160
Fc1ccc2c(CN3CCO[C@H](COc4cccc(F)n4)C3)c[nH]c2c1	76	21
COc1ccc(CN2CCO[C@H](COc3cccc(F)n3)C2)cc1Cl	260	73
COc1ccc(CN2CCO[C@H](COc3ccccc3)C2)cc1Cl	38	10.4
COc1ccc2[nH]cc(CN3CCO[C@H](COc4ccccc4)C3)c2c1	460	130
Clc1ccc2[nH]cc(CN3CCO[C@H](COc4ccccc4)C3)c2c1	130	37
Fc1cccc(OC[C@@H]2CN(Cc3ccc(Cl)cc3)CCO2)n1	460	130
COc1ccc(CN2CCO[C@H](COc3cccc(F)c3)C2)cc1	92	26
COc1ccc(CN2CCO[C@H](COc3ccc(OC)cc3)C2)cc1	380	110
COc1cccc(OC[C@@H]2CN(Cc3ccc(Cl)cc3)CCO2)c1	130	36
COc1ccc(CN2CCO[C@H](COc3cccc(F)c3)C2)cc1Cl	39	10.8
Fc1ccc2c(CN3CCO[C@H](COc4ccccc4)C3)c[nH]c2c1	18.9	5.2
c1ccc(OC[C@@H]2CN(Cc3ccc4ccccc4c3)CCO2)cc1	64	17.8
c1ccc(OC[C@@H]2CN(Cc3ncn4ccccc34)CCO2)cc1	130	35
Clc1ccc(CN2CCO[C@H](COc3cccc(Cl)n3)C2)cc1	100	29
Fc1ccc(CN2CCO[C@H](COc3ccccc3)C2)cc1C(F)(F)F	320	89
Fc1cc(CN2CCO[C@H](COc3ccccc3)C2)ccc1Cl	69	19.1
CSc1ccc(CN2CCO[C@H](COc3ccccc3)C2)cc1	58	16.1
Fc1ccc(CN2CCO[C@H](COc3ccccc3)C2)cc1F	530	150
c1ccc(OC[C@@H]2CN(Cc3cccc4cc[nH]c34)CCO2)cc1	130	37
COc1cc(CN2CCO[C@H](COc3ccccc3)C2)ccc1Cl	42	11.6
COc1ccc2c(CN3CCO[C@H](COc4ccccc4)C3)c[nH]c2c1	19.5	5.4
Fc1cccc2[nH]cc(CN3CCO[C@H](COc4ccccc4)C3)c12	3830	1060
COc1ccc(CN2CCO[C@H](COc3cccc(C#N)c3)C2)cc1Cl	130	36
Clc1ccc(CN2CCO[C@H](COc3ccccn3)C2)cc1	2630	730
Clc1ccc(CN2CCO[C@H](COc3cccnc3)C2)cc1	103	47

Target: T1, D(2) dopamine receptor
Experiment: Displacement of [3H]-Spiperone from human recombinant dopamine D2L receptor expressed in CHO cells at 10 uM relative to control
Format: cell-based
Conditions: not given
Summary of the method: as §1

inhibition [%]	SMILES
83	Fc1ccc(OC[C@@H]2CN(Cc3ccc(Cl)cc3)CCO2)cc1
64	c1ccc(OC[C@@H]2CN(Cc3ccc4[nH]ccc4c3)CCO2)cc1
88	COc1ccc(CN2CCO[C@H](COc3ccc(F)cc3)C2)cc1

Continued, molecule first:

SMILES	inhibition [%]
Fc1ccc2c(CN3CCO[C@H](COc4ccccc4)C3)c[nH]c2c1	78
COc1cc(CN2CCO[C@H](COc3ccccc3)C2)ccc1Cl	52
COc1ccc2c(CN3CCO[C@H](COc4ccccc4)C3)c[nH]c2c1	87

Tested on: Plasma
Experiment: Fraction unbound in rat plasma by equilibrium dialysis method
Format: ADME, cell-free
Conditions: not given

Fu	SMILES
0.069	c1ccc(OC[C@@H]2CN(Cc3ccc4[nH]ccc4c3)CCO2)cc1
0.014	COc1cc(CN2CCO[C@H](COc3cccc(F)c3)C2)ccc1Cl
0.006	Clc1ccc(CN2CCO[C@H](COc3ccccc3)C2)cc1Cl
0.007	Fc1cc(CN2CCO[C@H](COc3ccccc3)C2)ccc1C(F)(F)F

Further lines, the molecule ahead of its results:

SMILES	Fu
c1ccc(OC[C@@H]2CN(Cc3cn4ccccc4n3)CCO2)cc1	0.215
Fc1ccc2c(CN3CCO[C@H](COc4cccc(F)n4)C3)c[nH]c2c1	0.015
COc1ccc(CN2CCO[C@H](COc3ccccc3)C2)cc1Cl	0.019
COc1ccc(CN2CCO[C@H](COc3cccc(F)c3)C2)cc1Cl	0.013
Fc1ccc2c(CN3CCO[C@H](COc4ccccc4)C3)c[nH]c2c1	0.047
Clc1ccc(CN2CCO[C@H](COc3cccc(Cl)n3)C2)cc1	0.008
Fc1cc(CN2CCO[C@H](COc3ccccc3)C2)ccc1Cl	0.012
COc1cc(CN2CCO[C@H](COc3ccccc3)C2)ccc1Cl	0.025
COc1ccc2c(CN3CCO[C@H](COc4ccccc4)C3)c[nH]c2c1	0.075

Target: D(3) dopamine receptor (Homo sapiens, UniProt P35462)
Experiment: Displacement of [3H]-Spiperone from human recombinant dopamine D3 receptor expressed in CHO cells at 10 uM relative to control
Format: cell-based
Conditions: not given
Summary of the method: as §1

Chain of D(3) dopamine receptor (P35462 whole entry): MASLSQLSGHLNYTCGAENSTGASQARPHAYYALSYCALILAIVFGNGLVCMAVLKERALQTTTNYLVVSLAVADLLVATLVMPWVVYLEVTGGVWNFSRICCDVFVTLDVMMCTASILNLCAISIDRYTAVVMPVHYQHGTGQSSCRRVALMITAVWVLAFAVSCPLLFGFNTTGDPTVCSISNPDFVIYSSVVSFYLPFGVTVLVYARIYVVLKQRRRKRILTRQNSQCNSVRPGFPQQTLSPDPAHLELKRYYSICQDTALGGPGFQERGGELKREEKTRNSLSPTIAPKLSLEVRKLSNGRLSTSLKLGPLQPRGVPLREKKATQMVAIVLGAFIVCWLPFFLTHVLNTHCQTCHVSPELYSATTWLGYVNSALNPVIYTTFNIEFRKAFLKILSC

inhibition [%]	SMILES
51	Fc1ccc(OC[C@@H]2CN(Cc3ccc(Cl)cc3)CCO2)cc1
< 50	c1ccc(OC[C@@H]2CN(Cc3ccc4[nH]ccc4c3)CCO2)cc1
76	COc1ccc(CN2CCO[C@H](COc3ccc(F)cc3)C2)cc1

More lines, now with the values behind:

SMILES	inhibition [%]
Fc1ccc2c(CN3CCO[C@H](COc4ccccc4)C3)c[nH]c2c1	< 50
COc1cc(CN2CCO[C@H](COc3ccccc3)C2)ccc1Cl	< 50
COc1ccc2c(CN3CCO[C@H](COc4ccccc4)C3)c[nH]c2c1	70

Target: D(1B) dopamine receptor (Homo sapiens, UniProt P21918)
Experiment: Displacement of [3H]-SCH-23390 from human recombinant dopamine D5 receptor expressed in CHO cells at 10 uM relative to control
Format: cell-based
Conditions: not given
Summary of the method: as §1

Chain of D(1B) dopamine receptor (P21918 whole entry): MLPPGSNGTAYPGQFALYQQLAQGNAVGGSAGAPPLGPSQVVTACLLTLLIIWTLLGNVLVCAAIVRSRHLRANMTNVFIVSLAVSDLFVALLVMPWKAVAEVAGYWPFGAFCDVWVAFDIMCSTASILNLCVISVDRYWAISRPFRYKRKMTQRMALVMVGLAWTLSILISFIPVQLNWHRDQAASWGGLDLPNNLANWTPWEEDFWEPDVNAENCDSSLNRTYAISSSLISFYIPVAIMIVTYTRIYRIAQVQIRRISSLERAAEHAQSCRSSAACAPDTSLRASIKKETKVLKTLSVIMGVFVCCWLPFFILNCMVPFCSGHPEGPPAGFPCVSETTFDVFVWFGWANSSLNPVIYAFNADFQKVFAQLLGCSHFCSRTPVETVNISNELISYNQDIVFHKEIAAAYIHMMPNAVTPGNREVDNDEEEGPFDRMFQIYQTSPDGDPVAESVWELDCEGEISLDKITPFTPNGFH

inhibition [%]	SMILES
< 50	Fc1ccc(OC[C@@H]2CN(Cc3ccc(Cl)cc3)CCO2)cc1
< 50	c1ccc(OC[C@@H]2CN(Cc3ccc4[nH]ccc4c3)CCO2)cc1
< 50	COc1ccc(CN2CCO[C@H](COc3ccc(F)cc3)C2)cc1

The remaining lines, values behind:

SMILES	inhibition [%]
Fc1ccc2c(CN3CCO[C@H](COc4ccccc4)C3)c[nH]c2c1	< 50
COc1cc(CN2CCO[C@H](COc3ccccc3)C2)ccc1Cl	< 50
COc1ccc2c(CN3CCO[C@H](COc4ccccc4)C3)c[nH]c2c1	< 50

Target: T3, D(4) dopamine receptor (Homo sapiens) (UniProt P21917)
T3 sequence (whole entry): T2 sequence (P21917 whole entry)
Experiment: Displacement of [3H]-Spiperone from human recombinant dopamine D4 receptor expressed in CHOK1 cells at 10 uM relative to control
Format: cell-based
Conditions: CHO-K1
Summary of the method: as §2

inhibition [%]	SMILES
8	COc1ccc(CN2CCO[C@H](COc3ncccn3)C2)cc1
-3	COc1cc(CN2CCO[C@H](COc3cccc(F)n3)C2)ccc1Cl
31	Clc1ccc(CN2CCO[C@H](COc3ncccn3)C2)cc1
57	COc1ccc(CN2CCO[C@H](COc3ccccn3)C2)cc1
35	COc1ccc(CN2CCO[C@@H](COc3ccccc3)C2)cc1Cl
76	Clc1ccc(CN2CCO[C@H](COc3cncnc3)C2)cc1
-4	COc1ccc(CN2CCO[C@H](COc3cncnc3)C2)cc1
37	COc1ccc(CN2CCO[C@H](COc3ccccn3)C2)cc1Cl
34	COc1cc(CN2CCO[C@H](COc3ccccn3)C2)ccc1Cl

Tested on: not listed separately
Experiment: Fraction unbound in human plasma by equilibrium dialysis method
Format: ADME, cell-free
Conditions: not given

Fu	SMILES
0.035	c1ccc(OC[C@@H]2CN(Cc3ccc4[nH]ccc4c3)CCO2)cc1
0.011	COc1cc(CN2CCO[C@H](COc3cccc(F)c3)C2)ccc1Cl
0.002	Clc1ccc(CN2CCO[C@H](COc3ccccc3)C2)cc1Cl
0.002	Fc1cc(CN2CCO[C@H](COc3ccccc3)C2)ccc1C(F)(F)F

The next lines start with the molecule.

SMILES	Fu
c1ccc(OC[C@@H]2CN(Cc3cn4ccccc4n3)CCO2)cc1	0.057
Fc1ccc2c(CN3CCO[C@H](COc4cccc(F)n4)C3)c[nH]c2c1	0.009
COc1ccc(CN2CCO[C@H](COc3ccccc3)C2)cc1Cl	0.01
COc1ccc(CN2CCO[C@H](COc3cccc(F)c3)C2)cc1Cl	0.006
Fc1ccc2c(CN3CCO[C@H](COc4ccccc4)C3)c[nH]c2c1	0.017
Clc1ccc(CN2CCO[C@H](COc3cccc(Cl)n3)C2)cc1	0.004
Fc1cc(CN2CCO[C@H](COc3ccccc3)C2)ccc1Cl	0.006
COc1cc(CN2CCO[C@H](COc3ccccc3)C2)ccc1Cl	0.01
COc1ccc2c(CN3CCO[C@H](COc4ccccc4)C3)c[nH]c2c1	0.037
